Here are results for six molecules from ChEMBL document CHEMBL4665637, “Inhibition of diverse opportunistic viruses by structurally optimized retrograde trafficking inhibitors” (Bioorg Med Chem, 2019).

pIC50: −log10 of the molar value. The source made the active and inactive calls. The rule behind the calls is not given here.

In series [1] the test system is NHDF. The series is described as follows: Inhibition of retrograde transport in NHDF cells assessed as displacement of STX5 from golgi apparatus at 10 uM by immunofluorescence analysis. Format: functional, cell-based. The following applies: Homo sapiens. The essentials:
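HDFs exposed to 10 µM compound or DMSO vehicle, fixed in 2% paraformaldehyde for 15 min at room temperature. Blocked in PBS with 10% human serum, 0.5% Tween-20 and 5% glycine, permeabilized with 0.1% Triton X-100. Stained for STX5 and for the Golgi marker p115, DAPI mounting, imaged by confocal microscopy.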

In series [2] the test system is Human betaherpesvirus 5. The series is described as follows: Antiviral activity against HCMV infected in human ARPE-19 cells at 7.5 uM measured after 3 days post infection. In kind it is functional, cell-based. A digest of the protocol: (§1)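 ARPE-19 cells infected with GFP-expressing HCMV and treated with compound at 7.5 µM. Images taken 3 and 6 days post infection, and area of infection calculated from GFP signal. Average of 3 distinct experiments.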

In series [3] the test system is Human betaherpesvirus 5. The series is described as follows: Antiviral activity against HCMV infected in human ARPE-19 cells at 7.5 uM measured after 6 days post infection. In kind it is functional, cell-based. The essentials:
as §1

For series [4], the system named is NHDF. The experiment in a line: Cytotoxicity in human NHDF cells assessed as cell viability at 10 uM incubated for 96 hrs by CellTiter-Glo Luminescent assay. In kind it is cell-based. The essentials: (§2)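 Cells in 96-well plates exposed to DMSO or compound at 100 nM or 10 µM for 96 h. Medium then replaced with fresh medium. XTT read as absorbance after 2 h at 37°C with activating reagent; CellTiter-Glo (ATP) read as luminescence. Average of three independent experiments.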

Series [5] has as its system ARPE-19. The experiment in a line: Cytotoxicity in human ARPE-19 cells assessed as cell viability at 10 uM incubated for 96 hrs by CellTiter-Glo Luminescent assay. In kind it is cell-based. To be noted: arpe-19, 96 h. The essentials:
as §2
(Cellular ATP, detected with luciferase, serves as a proxy for viable cell number.)

The subject of series [6] is Vero. The experiment in a line: Cytotoxicity in African green monkey VERO cells assessed as cell viability at 10 uM incubated for 96 hrs by CellTiter-Glo Luminescent assay. In kind it is cell-based. To be noted: chlorocebus sabaeus, dose […]. A digest of the protocol:
as §2

A short description of series [7]: Cytotoxicity in mouse BALB/3T3 clone A31 cells assessed as cell viability at 10 uM incubated for 96 hrs by CellTiter-Glo Luminescent assay. Format: cell-based. To be noted: balb/3t3 clone a31, 96 h. A digest of the protocol: as §2
The test system of series [8] is BALB/3T3 clone A31. The experiment in a line: Antiviral activity against mouse polyomavirus A2 strain infected in BALB.3T3 clone A31 cells assessed as viral RNA at 100 nM to 10 uM measured after 24 hpi by RT-PCR analysis. In kind it is functional, cell-based. To be noted: Murine polyomavirus, dose microM 0.1-10. The essentials:
(§3)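 A31 cells in 10% FBS DMEM infected with MuPyV A2 at MOI 1 for 1.5 h at 37°C. Cells washed twice, then exposed to compound (100 nM, 1.0 µM or 10 µM) for 24 h. Total RNA extracted and 2 µg converted to cDNA. LT mRNA measured by qPCR, normalized to TBP and to untreated cells. Two independent experiments, n=4 per condition, mean ± SD, 2-way ANOVA.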

Series [9] deals with NHDF. The experiment in a line: Cytotoxicity in human NHDF cells assessed as cell viability at 100 nM incubated for 96 hrs by CellTiter-Glo Luminescent assay. Format: cell-based. To be noted: 0.1 µM. A digest of the protocol:
as §2

The test system of series [10] is ARPE-19. The experiment in a line: Cytotoxicity in human ARPE-19 cells assessed as cell viability at 100 nM incubated for 96 hrs by CellTiter-Glo Luminescent assay. In kind it is cell-based. The following applies: arpe-19, 96 h, 0.1 µM. A digest of the protocol:
as §2

The test system of series [11] is Vero. The series is described as follows: Cytotoxicity in African green monkey VERO cells assessed as cell viability at 100 nM incubated for 96 hrs by CellTiter-Glo Luminescent assay. In kind it is cell-based. To be noted: chlorocebus sabaeus, 0.1 µM. The essentials: as §2
The nature of series [12]: Cytotoxicity in mouse BALB/3T3 clone A31 cells assessed as cell viability at 100 nM incubated for 96 hrs by CellTiter-Glo Luminescent assay. The following applies: balb/3t3 clone a31, 96 h, 0.1 µM. In kind it is cell-based. The essentials:
as §2

Series [13] concerns NHDF. The experiment in a line: Cytotoxicity in human NHDF cells assessed as cell viability at 100 nM incubated for 96 hrs by XTT Assay. The following applies: 0.1 µM. In kind it is cell-based. A digest of the protocol: as §2
On the technique in general: Tetrazolium assays rely on reduction of a dye to a coloured formazan, in cell work by metabolically active cells.

For series [14], the system named is ARPE-19. The series is described as follows: Cytotoxicity in human ARPE-19 cells assessed as cell viability at 100 nM incubated for 96 hrs by XTT Assay. In kind it is cell-based. To be noted: arpe-19, 96 h, 0.1 µM. The essentials:
as §2

The subject of series [15] is Vero. The series is described as follows: Cytotoxicity in African green monkey VERO cells assessed as cell viability at 100 nM incubated for 96 hrs by XTT Assay. Format: cell-based. To be noted: chlorocebus sabaeus, 0.1 µM. A digest of the protocol: as §2
Series [16] can be described thus: Cytotoxicity in mouse BALB/3T3 clone A31 cells assessed as cell viability at 100 nM incubated for 96 hrs by XTT Assay. Format: cell-based. The following applies: balb/3t3 clone a31, 96 h, 0.1 µM. The essentials:
as §2

Series [17] relates to Human betaherpesvirus 5. The series is described as follows: Antiviral activity against HCMV TB40/E infected in human assessed as reduction in infectious virus titer at 10 uM compound added 2 hpi and measured after 96 hpi by inverted microscopic analysis.
Series [18] relates to Human betaherpesvirus 5. The series is described as follows: Antiviral activity against HCMV TB40/E infected in human NHDF cells assessed as reduction in infectious virus titer compound added 2 hpi and measured after 96 hpi by inverted microscopic analysis. The following applies: Human betaherpesvirus 5, TB40/E.
In series [19] the test system is NHDF. The series is described as follows: Cytotoxicity in human NHDF cells assessed as cell viability at 10 uM incubated for 96 hrs by XTT Assay. In kind it is cell-based. A digest of the protocol:
as §2

For series [20], the system named is ARPE-19. The series is described as follows: Cytotoxicity in human ARPE-19 cells assessed as cell viability at 10 uM incubated for 96 hrs by XTT Assay. In kind it is cell-based. To be noted: arpe-19, 96 h. The essentials: as §2
Series [21] deals with Vero. The experiment in a line: Cytotoxicity in African green monkey VERO cells assessed as cell viability at 10 uM incubated for 96 hrs by XTT Assay. In kind it is cell-based. The following applies: chlorocebus sabaeus. The essentials: as §2
Series [22] in a line: Cytotoxicity in mouse BALB/3T3 clone A31 cells assessed as cell viability at 10 uM incubated for 96 hrs by XTT Assay. Format: cell-based. To be noted: balb/3t3 clone a31, 96 h. The essentials:
as §2

Series [23] deals with BALB/3T3 clone A31. The experiment in a line: Antiviral activity against mouse polyomavirus A2 strain infected in BALB.3T3 clone A31 cells assessed as viral RNA at 100 nM measured after 24 hpi by RT-PCR analysis. In kind it is functional, cell-based. The following applies: Murine polyomavirus. A digest of the protocol:
as §3

Series [24] concerns BALB/3T3 clone A31. The experiment in a line: Antiviral activity against mouse polyomavirus A2 strain infected in BALB.3T3 clone A31 cells assessed as viral RNA at 1 to 10 uM measured after 24 hpi by RT-PCR analysis. Format: functional, cell-based. To be noted: Murine polyomavirus. A digest of the protocol:
as §3

Usually pIC50 stands for −log10 of the IC50, conventionally taken in molar units. As for `Cc1nc(-c2ccc(C3N(C)c4ccc(C#N)cc4C(=O)N3c3ccccc3)s2)cs1` (stereo not drawn), the “STX5 displacement from Golgi (active/inactive call)” value with NHDF [1] is “Active”. Further, the result in the series with Human betaherpesvirus 5 [2], in the series with Human betaherpesvirus 5 [3], in the series with BALB/3T3 clone A31 [8] and in the series with Human betaherpesvirus 5 [17] was Active. The Activity result in the series with NHDF [4] was “Toxic”; with ARPE-19 [5], “Toxic”; in the series with Vero [6] it was “Toxic”; in series [7], “Toxic”; in the series with NHDF [9] it was “Non-Toxic”; in the series on ARPE-19 [10], “Non-Toxic”. Further, the Activity result (in the series with Vero [11]; in series [12]; with NHDF [13]; in the series on ARPE-19 [14]; in the series on Vero [15]; in series [16]) was “Non-Toxic” in each case. The negative logarithm of the IC50 (pIC50) in the series with Human betaherpesvirus 5 [18] is 7.47.
With `Cc1nc(-c2ccc(C3Nc4ccc(C#N)cc4C(=O)N3c3ccccc3)s2)cs1` (stereo not drawn), in the series with NHDF [1], the “STX5 displacement from Golgi (active/inactive call)” value was “Active”. The result with Human betaherpesvirus 5 [2], in the series with Human betaherpesvirus 5 [3], in the series on BALB/3T3 clone A31 [24] and in the series on Human betaherpesvirus 5 [17] was Active. Moreover, the Activity result (in the series on NHDF [4]; in the series on ARPE-19 [5]; with Vero [6]; in [7]; in the series on NHDF [19]; in the series on ARPE-19 [20]) was “Toxic” throughout. The Activity result with Vero [21] was “Toxic”; in [22] it was “Toxic”; with NHDF [9], “Non-Toxic”; with ARPE-19 [10] it was “Non-Toxic”; with Vero [11], “Non-Toxic”; in series [12] it was “Non-Toxic”. The Activity entry (with NHDF [13]; in the series with ARPE-19 [14]; in the series on Vero [15]; in [16]) was “Non-Toxic” each time. Further, the outcome with BALB/3T3 clone A31 [23] was inactive. In addition, the pIC50 with Human betaherpesvirus 5 [18] was 7.02.
Regarding `Cc1nc(-c2ccc(C3N(C)c4ccc(F)cc4C(=O)N3c3ccccc3)s2)cs1` (stereo not drawn), in the series with Human betaherpesvirus 5 [18], the negative logarithm of the IC50 (pIC50) was 7.60.
On the same count and under the same terms, as for `Cc1nc(-c2ccc(C3N(C)c4ccccc4C(=O)N3c3ccccc3)s2)cs1` (stereo not drawn), the figure is 6.41.
`Cc1nc(-c2ccc(C3N(C)c4ccc([N+](=O)[O-])cc4C(=O)N3c3ccccc3)s2)cs1` (stereo not drawn): in the series with NHDF [1], the “STX5 displacement from Golgi (active/inactive call)” value was “Active”. In addition, the outcome in the series with Human betaherpesvirus 5 [2], in the series with Human betaherpesvirus 5 [3], in the series on BALB/3T3 clone A31 [8] and in the series on Human betaherpesvirus 5 [17] was Active. The Activity entry (with NHDF [4]; in the series on ARPE-19 [5]; in the series with Vero [6]; in series [7]; in the series with NHDF [19]; in the series with ARPE-19 [20]) was “Toxic” throughout. Moreover, the Activity entry in the series on Vero [21] is listed as “Toxic”; in series [22], “Toxic”; in the series with NHDF [9], “Non-Toxic”; in the series on ARPE-19 [10] it was “Non-Toxic”; in the series with Vero [11], “Non-Toxic”; in series [12], “Non-Toxic”. Moreover, the Activity result (with NHDF [13]; in the series on ARPE-19 [14]; with Vero [15]; in [16]) was “Non-Toxic” each time. For the same molecule, the pIC50 with Human betaherpesvirus 5 [18] is 7.67.
For the molecule `Cc1nc(-c2ccc(C3Nc4ccc([N+](=O)[O-])cc4C(=O)N3c3ccccc3)s2)cs1` (stereo not drawn), in the series with NHDF [1], the “STX5 displacement from Golgi (active/inactive call)” value was “Active”. In addition, the outcome with Human betaherpesvirus 5 [2], in the series with Human betaherpesvirus 5 [3], in the series on BALB/3T3 clone A31 [24] and in the series on Human betaherpesvirus 5 [17] was Active. Besides, the Activity entry (in the series on NHDF [4]; in the series on ARPE-19 [5]; in the series on Vero [6]; in [7]; with NHDF [19]; in the series on ARPE-19 [20]) was “Toxic” throughout. For the same molecule, the Activity result with Vero [21] is recorded as “Toxic”; in series [22] it was “Toxic”; in the series with NHDF [9], “Non-Toxic”; in the series on ARPE-19 [10] it was “Non-Toxic”; in the series with Vero [11] it was “Non-Toxic”; in series [12], “Non-Toxic”. The Activity result (in the series with NHDF [13]; with ARPE-19 [14]; in the series on Vero [15]; in series [16]) was “Non-Toxic” in each case. Moreover, the outcome in the series on BALB/3T3 clone A31 [23] was inactive. The pIC50 in the series with Human betaherpesvirus 5 [18] is 7.04.
